Measured values: ChEMBL document CHEMBL1177808, “Benzofuran-substituted urea derivatives as novel P2Y(1) receptor antagonists” (Bioorg Med Chem Lett, 2010)

How the values were obtained:
P2Y purinoceptor 1 [1] = target: T1, P2Y purinoceptor 1 (Homo sapiens, UniProt P47900); assay: Antagonist activity at P2Y1 expressed in HEK293 cells by FLIPR assay; type: functional, cell-based
Procedure, shortened: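 HEK-293 MSRII cells (endogenous P2Y1) grown in DMEM/F12 with 10% FBS, plated 20,000/well, cultured 48 h. Loaded with calcium 3 dye in HBSS pH 7.4 plus 2.5 mM probenecid, 1 h, 37 °C. Calcium flux read on FLIPR; IC50 from non-linear regression; at least three determinations.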

P2Y purinoceptor 1 [2] = target: T1, P2Y purinoceptor 1; assay: Displacement of [33P]2-MeS-ADP from human P2Y1 receptor expressed in human U2OS cells by scintillation counting; type: cell-based
Procedure, shortened: (§1)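 Membranes from BacMam-transduced U2OS cells expressing human P2Y1, 0.5 µg prebound to 0.5 mg WGA-SPA beads. Radioligand 150 pM [33P]-2-MeS-ADP in 15 mM Hepes, 145 mM NaCl, 0.1 mM MgCl2, 5 mM EDTA, 5 mM KCl, with test compound dilutions or DMSO. Incubated 1 h at room temperature, centrifuged at 2000g, SPA counts read. At least three determinations.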

Platelet [3] = assay: Inhibition of ADP-mediated alpha granule release in human platelet assessed as inhibition of P-selectin expression at 10 uM by flow cytometry; type: functional
Procedure, shortened: (§2)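 Human PRP from drug-free volunteers (EDTA 10 mM, 300g 4 min), diluted 1:50 in Hepes-modified Tyrode's buffer pH 7.4. Compound or DMSO added, then immediately ADP 300 nM for 5 min. PE-anti-CD62P for 15 min, fixed 30 min in 2% paraformaldehyde, P-selectin read by flow cytometry.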

P2Y purinoceptor 1 [4] = target: T1, P2Y purinoceptor 1; assay: Displacement of [33P]2-MeS-ADP from human P2Y1 receptor expressed in human U2OS cells at 10 uM by scintillation counting; type: cell-based; procedure, shortened: as §1
Platelet [5] = assay: Inhibition of ADP-mediated alpha granule release in human platelet assessed as inhibition of P-selectin expression by flow cytometry; type: functional, cell-based; procedure, shortened: as §2

T1 sequence (P47900 whole entry): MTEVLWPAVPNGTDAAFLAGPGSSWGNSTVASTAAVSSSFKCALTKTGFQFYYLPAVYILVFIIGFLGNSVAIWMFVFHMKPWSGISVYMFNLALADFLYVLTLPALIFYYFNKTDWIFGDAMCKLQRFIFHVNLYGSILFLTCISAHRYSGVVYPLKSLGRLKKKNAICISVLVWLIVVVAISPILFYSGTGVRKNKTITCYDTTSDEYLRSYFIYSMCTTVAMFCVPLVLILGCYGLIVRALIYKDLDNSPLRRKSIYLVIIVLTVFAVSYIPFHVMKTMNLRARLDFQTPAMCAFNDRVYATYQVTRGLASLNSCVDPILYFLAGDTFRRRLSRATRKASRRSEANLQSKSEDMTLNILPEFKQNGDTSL

| Compound | IC50 (P2Y purinoceptor 1 [1]) [µM] | Ki (P2Y purinoceptor 1 [2]) [µM] | inhibition (P2Y purinoceptor 1 [4]) [%] | IC50 (Platelet [5]) [µM] | inhibition at 10 µM (Platelet [3]) [%] |
| --- | --- | --- | --- | --- | --- |
| O=C(Nc1ccc(OC(F)(F)F)cc1)Nc1cccc2cc(-c3cccc(C(F)(F)F)c3)oc12 | > 25 | – | – | – | – |
| CCCCOc1ccc(NC(=O)Nc2cccc3cc(-c4ccccc4C(C)C)oc23)cc1 | 2 | 0.64 | – | – | – |
| O=C(Nc1ccc(OC(F)(F)F)cc1)Nc1cccc2cc(-c3ccccc3C(F)(F)F)oc12 | 6.3 | 2.5 | – | – | – |
| CC(C)Oc1ccccc1-c1cc2cccc(NC(=O)Nc3ccc(OC(F)(F)F)cc3)c2o1 | > 25 | – | – | – | – |
| CC(C)c1ccccc1-c1cc2cccc(NC(=O)Nc3ccc(N(C)C)cc3)c2o1 | 15.8 | – | – | – | – |
| CC(C)(C)c1ccccc1-c1cc2cccc(NC(=O)Nc3ccc(OC(F)(F)F)cc3)c2o1 | 4 | 0.4 | – | – | – |
| O=C(Nc1ccc(OC(F)(F)F)cc1)Nc1cccc2cc(-c3ccccc3Cl)oc12 | > 25 | – | – | – | – |
| CCCCCc1ccc(NC(=O)Nc2cccc3cc(-c4ccccc4C(C)C)oc23)cc1 | 0.63 | 0.14 | – | – | – |

The next lines start with results.

| IC50 (P2Y purinoceptor 1 [1]) [µM] | Ki (P2Y purinoceptor 1 [2]) [µM] | inhibition (P2Y purinoceptor 1 [4]) [%] | IC50 (Platelet [5]) [µM] | Compound | inhibition at 10 µM (Platelet [3]) [%] |
| --- | --- | --- | --- | --- | --- |
| 4 | 0.6 | – | – | CC(C)c1ccccc1-c1cc2cccc(NC(=O)Nc3ccc(OC(F)(F)F)cc3)c2o1 | 49 |
| 5 | – | 60 | – | CC(C)c1ccccc1-c1cc2cccc(NC(=O)Nc3cccc(C(F)(F)F)c3)c2o1 | – |
| 1.6 | – | 69 | – | Cc1ccc(NC(=O)Nc2cccc3cc(-c4ccccc4C(C)C)oc23)cc1C(F)(F)F | 79 |
| 2 | 0.76 | – | – | CC(C)c1ccccc1-c1cc2cccc(NC(=O)Nc3ccc(Cl)cc3)c2o1 | – |
| 1.3 | – | 72 | 0.3 | CC(C)c1ccccc1-c1cc2cccc(NC(=O)Nc3ccc(C(C)(C)C)cc3)c2o1 | 100 |
